RAM network inh: yeast RAM network inhibition. S. cerevisiae dse1pr::URA3 reporter, 5-FOA growth OD615, 2 d; analog-sensitive cbk1-as2 kinase mutant strain. inhibition, % at 50 µM. actives 1.8% (n = 190,000);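 active means inhibition above a set limit, 3 SD over mean compound inhibition, cut at about 8.4% in these data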;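 further: 0% = DMSO-only wells with no growth and 100% = 10 µM 1-NA-PP1 full growth; inhibition rescues growth on 5-FOA so higher OD means more RAM inhibition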
Yeast lifespan up: extends the lifespan of yeast; S. cerevisiae growth with nicotinamide, OD615; deaD strain in restrictive glucose medium; inhibition of the nicotinamide effect, % at 10 µM; actives 0.68% (n = 130,000);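 active means inhibition above a set limit, placed 3 SD over the median of all compounds, cut at about 26% in these data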;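 further: 0% = nicotinamide-treated wells and 100% = cells grown without nicotinamide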
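Material: Modified budding yeast, DeaD strain | Medium: Restrictive glucose medium | Probe or stimulus: 1.5 mM nicotinamide | Dosing: Single dose 10 µM compound, 0.25% DMSO | Times: 48 h at 30 °C | Technique: OD615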
Yeast growth inh: chemicals that inhibit yeast BB579 growth in restrictive medium (lifespan-shortening candidates) | S. cerevisiae BB579 growth, OD615, 48 h | inhibition, % at 10 µM | actives 0.51% (n = 140,000) | AID 804;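 active means inhibition above a set limit, 3 SD over the mean compound inhibition, cut at about 44% in these data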
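Assay system: S. cerevisiae DeaD strain BB579 yeast. Medium: CSMM-D restrictive synthetic medium containing dextrose (glucose). Times: 4 h cell preincubation, 48 h compound exposure, 30 °C humidified. Signal: OD615 turbidity measurement. Benchmarks: positive control amphotericin B 10 µg/mL.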
Measles CPE: protection of cells from measles virus | protection (pct of control), % at 4 µM | Measles virus-infected cells, CPE protection, absorbance | actives 1.5% (n = 140,000); in the data active means protection mostly above about 24%, no sharp cut-off; inactive means mostly below about 26%
The depositor's hits bear a star; . = not tested or not shown. Rows were chosen to be rich in hits. Some 3.6% of all compounds tested hit in one or more screens of this group.

SMILES	RAM network inh	Yeast lifespan up	Yeast growth inh	Measles CPE
O=C(Nc1ccc(Br)cc1)c1cccc(N2C(=O)C3C4CCC(C4)C3C2=O)c1 (configuration not stated)	5	4	-34	4
O=C(Cn1ccc2ccccc2c1=O)NCCC(=O)N1CCN(c2cccc(Cl)c2)CC1	9.7*	1	-80	3
Cc1cccc(C)c1NC(=O)CSc1cc(C(=O)c2nccn2C)c2ccccc2n1	2	-1	-22	13
C=CCN1C(=O)C2(NNc3ccccc3O2)c2ccccc21 (configuration not stated)	2	-10	4	4
CCNS(=O)(=O)c1ccc(NC(=S)NCC2CCCO2)cc1 (configuration not stated)	0	.	.	.
COc1cc(-c2nnc(SCc3c(F)cccc3Cl)o2)cc(OC)c1OC	11*	-8	-35	4
CC(C)CSC1=NSC2=NC(=O)/C(=C\c3ccccc3)C(=N)N12	6	.	.	.
COCCNC(=O)C(c1ccc(C)o1)N(Cc1ccc(OC)cc1)C(=O)Cn1nnc2ccccc21 (configuration not stated)	11*	0	-48	9
O=C(NCCCN1CCOCC1)c1cccnc1SCc1ccccc1Cl	0	.	.	.
COc1cccc(C(=O)CSc2nnc(CNc3nc(-c4ccccc4)cs3)n2C)c1	5	-17	-41	52*
Clc1cc2nc3ccccn3c2cc1Cl	2	-32	43*	15
COc1ccc(C(=O)C(CN2CCCC2)c2ccccc2)cc1 (configuration not stated)	2	9	-19	31
Cc1sc(N/N=C/c2cccnc2)nc1-c1ccc(Cl)cc1	2	-13	-46	8
COc1ccc(-n2c(C)n[nH]c2=O)cc1	2	-12	-22	68*
CC(C)OC(=O)CC(=O)CSc1nc2c(c(-c3cccs3)c1C#N)CCC2	10*	7	-29	7
O=C(Nc1ccccc1-c1nnc(SCc2ccc(Cl)cc2Cl)o1)c1ccccc1	10*	-4	-21	14
CCOC(=O)c1cn(-c2nc(-c3ccc(Cl)c(Cl)c3)cs2)c2c(F)c(N3CCOCC3)c(F)cc2c1=O	9.7*	-5	-40	3
CCOC(=O)COc1c(Cl)cc(C2NC(=S)NC(c3ccccc3)=C2C(C)=O)cc1OCC (configuration not stated)	4	1	-20	10
O=C(Nc1cc(C(F)(F)F)ccc1N1CCCCC1)c1ccc(Br)o1	11*	-17	1	1
COc1ccccc1CNC(=O)N/C=C/c1ccc(Cl)cc1	0	.	.	.
O=Nc1c(O)n(Cc2ccc(Cl)c(Cl)c2)c2ccccc12	1	-34	87*	21
O=C(CSc1n[nH]c(-c2cccs2)n1)NCc1ccc2c(c1)OCO2	0	-15	-13	12*
CSCCC(NS(=O)(=O)c1ccc(Cl)cc1)C(=O)OCc1cccc(Cl)c1 (configuration not stated)	8.5*	19	-32	9
COC(=O)c1ccc(NC2=C(Cl)C(=O)OC2OC(=O)c2ccccc2)cc1 (configuration not stated)	4	.	.	.
O=c1/c(=C/c2cccc3ccccc23)sc2ncnn12	3	29*	-20	27
SMILES	RAM network inh	Yeast lifespan up	Yeast growth inh	Measles CPE
CCCCNC(=O)/C=C/c1ccc(OC)c(Br)c1	9.6*	-8	-16	30
COc1ccc(O)c(C(=O)c2cnn(-c3ccccn3)c2)c1	8	.	.	.
CCOc1cc(C2C3=C(CCCC3=O)N(CCC(=O)O)C3=C2C(=O)CCC3)ccc1OS(=O)(=O)c1ccc(C)cc1	2	1	-16	15
O=C(NCCOc1ccccc1F)c1cc(F)c(F)cc1Cl	-1	0	-49	33*
O=C1ON=C(c2ccccc2)/C1=C/c1ccc(OS(=O)(=O)c2ccccc2)cc1	2	11	58*	4
O=C(Nc1ccc(S(=O)(=O)Nc2ncccn2)cc1)c1cnc(Cl)c(Cl)c1	11*	.	.	.
O=C(Nc1nc(-c2cccs2)cs1)c1cccc(S(=O)(=O)N2CCCCC2)c1	4	-11	-34	32*
Cc1ccc(C(=O)NC(=S)N2CCN(C(=O)OC(C)(C)C)CC2)cc1Br	4	.	.	.
CCN(CC)S(=O)(=O)c1ccc(NC(=O)C2c3ccccc3Oc3ccccc32)cc1	8.6*	3	-54	5
O=C(NCc1ccco1)C(c1ccco1)N(Cc1cccs1)C(=O)Cn1nnc2ccccc21 (configuration not stated)	9.5*	.	-46	3
COc1ccc(Nc2nnc(-c3ccc(O)cc3)c3ccccc23)cc1	2	.	.	.
O=C(COC(=O)CC1c2ccccc2CCN1S(=O)(=O)c1ccc(F)cc1)Nc1ccccc1 (configuration not stated)	8.6*	2	5	5
CCN(CC)S(=O)(=O)c1cc(NS(=O)(=O)c2cccc(Cl)c2Cl)ccc1C	10*	20	-25	7
CCOC(=O)c1c(NC(=O)c2ccccc2)sc2c1CCc1ccccc1-2	5	2	-19	24
O=c1c2cnn(-c3ccccc3)c2nc(-c2ccco2)n1-c1ccccc1	4	-14	-107	35*
CN(C)C=NC(=O)c1ccc(N2CCN(c3ncc(C(F)(F)F)cc3Cl)CC2)cc1	9.0*	-11	9	5
CCCCCNc1c(C(=O)OCC)c(=O)[nH]c2ccccc12	1	-8	-19	36*
Cc1cc(C)c2[nH]c(=O)c(CN(Cc3cccnc3)C(=S)NCCCN(C)C)cc2c1	0	.	.	.
C=CCN1C(=O)/C(=C\c2ccco2)C(C(=O)OC)=C1C	0	-7	-11	9
O=C(O)c1ccccc1C(=O)Nc1ccc(S(=O)(=O)NC2CCCCC2)cc1	1	3	-46	3
c1ccc(C2=Nn3c(nnc3-c3cc(-c4ccccc4)n[nH]3)SC2)cc1	8.6*	-4	-4	9
Cc1ccc(C(=O)N/C(=C\c2cn(-c3ccccc3)nc2-c2ccccc2)C(=O)N2CCOCC2)cc1	7	-7	-36	24
CCc1cc(-c2n[nH]c(=S)n2N)n(C)n1	0	-3	23	21
CCOc1ccc(Cc2c(Cl)nc(SC)nc2N(C)C)cc1	7	-4	-34	4
O=C(c1ccco1)N1CCN(C(=O)c2ccccc2NS(=O)(=O)c2ccc(F)cc2)CC1	0	.	.	.
CCC(C)(C)n1nnnc1CN(Cc1cccs1)Cc1cc2cc(OC)ccc2[nH]c1=O	1	-10	-44	37*
Cc1ccccc1NC(=O)Cc1nc(CCl)cs1	1	-4	-11	42*
CCOC(=O)Nc1nc(-c2ccc(Cl)cc2Cl)cs1	1	-9	-25	8
CC1CCC(NC(=O)C2CC(=O)N(c3ccc4c(c3)OCCO4)C2)CC1 (configuration not stated)	2	.	.	.
Cc1ccc2c(c1)N(C(=O)CCC(=O)O)CCO2	3	6	-26	28*

Source: PubChem
